Measurements as given in PubChem BioAssay AID635 (SRMLSC, 2007).
In all, about 1,300 compounds went through this assay and about 40 (3%) were called active. Only a sample is shown. Potency and affinity values are given separately. Unmarked numbers belong to inactive results. No rule for the calls is given here.

Experiment: growth inhibition of wild-type E. coli BW25113 pool, dose response, OD615 (AID 635)
Conditions: pooled mutant strains; at 100 µM (top of the series)
Procedure, shortened: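 times: 20 h, 37 °C growth with compound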

Compound	growth inhibition
Cc1cc(Cl)cc(C)c1OCCCCn1ccnc1	8.19%
CC(C)(C)OC(=O)N1CCC[C@H]1c1nnc(SCc2ccc(Cl)cc2Cl)o1	6.74%
Fc1ccc(Br)cc1C1C=C(c2ccc(Br)s2)Nc2ncnn21 (centres undefined)	-4.11%
CC(=O)Nc1cccc(NC(=O)c2oc3ccccc3c2C)c1	2.78%
Cc1ccc(Cl)cc1NC(=O)CC(O)(C(F)(F)F)C(F)(F)F	15.3%
CC(C)OCCCNc1ncnc2c1[nH]c1ccccc12	0.81%
CC(C)(C)n1nnnc1C(c1cccs1)N(Cc1ccccc1)Cc1cccnc1 (centres undefined)	3.16%
CC(C)(C)c1cc(C(F)(F)F)nc(SCCCNC(=O)c2ccco2)n1	6.78%
CCc1ccc2oc(=O)cc(CN(C)Cc3ccccc3)c2c1	0.54%
O=C(c1cccs1)N(Cc1nc2sc3c(c2c(=O)[nH]1)CCCC3)C1CCCC1	-3.44%
CCOc1ccc(S(=O)(=O)Nc2cccc(Cl)c2)cc1	12.8%
O=C(NC12CC3CC(CC(C3)C1)C2)c1ccccc1O	8.6%
Cc1ccc(S(=O)(=O)NCCSc2nnnn2-c2cc(C)ccc2C)cc1	1.62%
CC(C)c1nnc(NC(=O)c2c(O)c3cccc4c3n(c2=O)CC4)s1	-11%
Cc1cccc(Nc2nc(NCc3ccco3)nc(N3CCOCC3)n2)c1	0.54%
c1ccc2oc(SCc3nc4ccccc4s3)nc2c1	-0.66%
CCOC(=O)C1CN(c2cc3c(cc2F)c(=O)c(C(=O)O)cn3CC)OC1C(=O)OCC (centres undefined)	0.67%
CCn1nc(-c2ccccc2)nc2c(=O)n(C)c(=O)nc1-2	1.94%
Clc1ccc(OCc2nc(-c3ccccn3)n[nH]2)cc1	3.08%
O=C(Nc1nc(-c2ccccc2)cs1)c1cccs1	-1.94%
COc1ccccc1-c1noc(CCC(=O)Nc2cccc(C(F)(F)F)c2)n1	9.08%
COCCCN1C(=O)c2[nH]nc(-c3ccccc3O)c2C1c1ccc(Cl)cc1 (centres undefined)	-4.43%
O=C(NC1CCCCCCC1)c1ccccc1O	0.38%
CC(C)C(C(=O)NCc1ccco1)N(C(=O)CNS(=O)(=O)c1ccc(Cl)cc1)C1CCCC1 (centres undefined)	-9.91%
COc1nnc(-c2ccc(N3CCCCC3)c(N)c2)c2ccccc12	9.66%
Cc1nn(-c2ccccc2)c2sc(C(=O)N(CC(=O)NC(C)(C)C)Cc3ccco3)cc12	-4.44%
Cc1cc(N2CCCCC2)n2ncc(-c3ccccc3)c2n1	1.76%

Compound	growth inhibition
CN1/C(=C\C(=O)COc2ccc3c(c2)OCO3)C(C)(C)c2ccccc21	-6.25%
c1ccc2c(c1)CCN(c1nc3cc4c(cc3s1)OCCO4)C2	0.44%
CCOC(=O)c1ccc(N2C(=O)c3n[nH]c(C)c3C2c2ccc(OC)cc2OC)cc1 (centres undefined)	-0.55%
O=C(c1ccc(COc2ccc3c(c2)CCC3)o1)N1CCN(c2ccccc2)CC1	-0.73%
CCn1cc(C(=O)O)c(=O)c2cc(OC)ccc21	-5.37%
CCOC(=O)c1cn(CC)c2cc(N3CCCCC3)c(F)cc2c1=O	-1.4%
Cc1cc(C)c(O)c(-c2cc(C(=O)Nc3ccc(S(=O)(=O)N4CCOCC4)cc3)[nH]n2)c1	3.2%
COc1ccc2nc(NC(=O)CSc3nnnn3C3CCCCC3)sc2c1	0.18%
Brc1cc(Br)c2ncnc(N3CCCCC3)c2c1	1.95%
Cc1ccc(Nc2nc(CSc3nnnn3-c3ccccc3)cs2)cc1	-12.4%
CN(Cc1ccccc1)C(=O)CSc1nc2ccccc2c(=O)n1Cc1ccco1	4.9%
CC(C)OCCCNc1ncnc2c1[nH]c1ccc(F)cc12	-0.56%
Cc1ccc(C)c(N2CCN(C(=O)c3ccc(NS(=O)(=O)c4c(C)noc4C)cc3)CC2)c1	3.98%
Cc1cc(Nc2ccccc2)nc(-c2ccccc2O)n1	1.65%
CCCCOc1ccc(S(=O)(=O)N2CCCCCC2)cc1	3.61%
Cc1cccc(NC(=O)CSc2nnc(-c3cc(C)n(-c4ccccc4)c3C)o2)c1C	0.15%
CCN(CC)c1nc(N)c2c(N)nc3c(c2c1C#N)CC(c1ccccc1)O3 (centres undefined)	9.58%
COc1ccc(C(=O)Nn2cnc3scc(-c4cccs4)c3c2=O)c(O)c1	0.89%
Brc1cccc(-c2n[nH]c(-c3ccccc3)n2)c1	4.22%
COc1ccc(CN(C(=O)CN2C(=O)COc3ccccc32)C2CCCC2)c(OC)c1	6.95%
Cc1noc(NS(=O)(=O)c2ccc(NC(=O)Nc3ccc(Cl)c(Cl)c3)cc2)c1C	7.34% (active)
N#Cc1nc(COc2ccc(F)cc2)oc1N1CCN(Cc2ccccc2)CC1	-4.59%
O=C(CSc1nnnn1C1CCCCC1)Nc1nc2c(s1)CCCC2	-0.43%
CCOC(=O)c1c(NS(=O)(=O)c2cccc(OC)c2)sc2c1CCC2	0.74%
CCOC(=O)c1csc(Nc2nc3ccc(F)cc3s2)n1	-0.43%
CC(C)CCOC(=O)c1c(N)n(CC2CCCO2)c2nc3ccccc3nc12 (centres undefined)	4.63%
Cc1ccc(-n2c(C)cc(C3N=C(N)Nc4nc5ccccc5n43)c2C)c(C)c1 (centres undefined)	6.51%
